Entries after “also recorded” stand apart in the source; their conditions may differ. Where no end group is shown, it is not given here.
How the values were obtained:
[1] = test system: EGFR phosphorylation, Akt and Erk1/2 phosphorylation in HT29 cells; assay: effect of peptide on cell signaling, western blot; type: cell-based, human; conditions: 5 and 100 μM, 10, 20 and 120 min
How it was run: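 HT29 cells held in serum-free medium for 16 h, then exposed to Cy5.5-labeled peptide at 5 or 100 μM for 10, 20 or 120 min. EGF at 100 ng/ml for the same times served as reference. Cells lysed in RIPA with protease inhibitors, followed by SDS gel electrophoresis, PVDF transfer and chemiluminescent immunoblotting. Probes: EGFR, phospho-EGFR, AKT, phospho-AKT (S473), ERK1/2, phospho-ERK1/2 and tubulin.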

[2] = test system: spontaneous colonic adenomas in CPC;Apc mice; assay: in vivo near-infrared fluorescence endoscopy of colon in CPC; parameters: species or system mouse; conditions: for target-to-background ratio, flat lesions / target-to-background ratio, polyps: 1.5 ml, 5 min incubation; for target-to-background ratio, flat lesions: flat lesions n=15, 5 mice; for target-to-background ratio, polyps: polyps n=15, 5 mice; for T/B ratio (log2), flat lesions / T/B ratio (log2), polyps: mean±s.d., n=15
How it was run: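 CPC;Apc mice (Cdx2-Cre, floxed Apc allele), n=5, aged 7–10 months, under 2–4% isoflurane in oxygen by nose cone. Colon rinsed with water under white light. Cy5.5-labeled peptides (100 μM) delivered topically through the endoscope channel and left 5 min, then unbound peptide rinsed off. Imaging with small-animal NIR fluorescence endoscope; lesions excised for H&E. T/B ratios log-transformed; fold-change taken as anti-log of difference.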

human colonic dysplasia = assay: binding of peptide and antibody to human colonic specimens, confocal microscopy
How it was run: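 Human colonic biopsies from routine colonoscopy, frozen in OCT, cut at 10 μm. Sections incubated with 5 μM Cy5.5-labeled peptide in PBS for 10 min at RT, then rabbit anti-EGFR (1:1000) overnight at 4 °C and AF488 goat anti-rabbit (1:500) 1 h at RT. Sections fixed in 4% PFA and mounted with DAPI; confocal imaging at 20×. Mean intensity taken from three 30×30 μm² boxes within surface epithelium per specimen. Histology reviewed by GI pathologist.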

[3] = test system: human dysplastic colorectal polyps; conditions: FITC-labeled, confocal endomicroscopy; cited from earlier work
[4] = test system: EGFR in HT29 cells (siCL vs siEGFR); assay: siRNA knockdown of EGFR, confocal microscopy of peptide binding; type: cell-based, human; conditions: for intensity siCL vs siEGFR (in words): HT29, confocal; for binding/intensity in HT29 knockdown cells (siEGFR) / binding to control HT29 cells (siCL): confocal; for binding/intensity in HT29 knockdown cells (siEGFR): EGFR-targeting siRNA; for binding to control HT29 cells (siCL): nontargeting siRNA
How it was run: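 HT29 cells, with penicillin–streptomycin omitted, transfected using DharmaFECT with EGFR-targeting or nontargeting pool siRNA. Cells incubated with Cy5.5-labeled test and control peptides, then fixed in 4% PFA or methanol. Stained with mouse anti-EGFR (1:1000) overnight at 4 °C, then AF488 goat anti-mouse (1:500) 1 h at RT. Mounted with DAPI; confocal imaging with 63× oil objective.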

HT29 cells [5] = assay: apparent association time constant, flow cytometry; type: binding, human; conditions: from k, 5 μM QRH*-Cy5.5, 4 °C
How it was run: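 HT29 cells detached with PBS-based dissociation buffer; ~10^5 cells incubated with 5 μM Cy5.5-labeled test peptide at 4 °C for intervals from 0 to 20 min. Cells washed in cold PBS, fixed in 4% PFA and analysed by flow cytometry. Median fluorescence taken as a ratio to cells without peptide at each time point. Rate constant k fitted to y(t)=Imax[1−exp(−kt)]. Six independent experiments.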

[6] = test system: dysplastic crypts in polyps; assay: binding to dysplastic crypts in mouse polyp specimens, immunofluorescence; conditions: optimal cutting temperature-embedded mouse specimens
How it was run: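 Mouse polypoid dysplasia frozen in OCT and cut at 10 μm. Sections stained with goat anti-mouse anti-EGFR (1:1000) plus AF488-labeled secondary antibody, washed in PBS, fixed in 4% PFA for 10 min and mounted with DAPI. Confocal microscopy used; adjacent sections stained with H&E.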

[7] = fluorescence spectra of Cy5.5-labeled peptides; type: physicochemical; conditions: 10 μM in PBS, λex=671 nm
HT29 cells [8] = assay: confocal fluorescence microscopy of peptide binding, HT29; type: cell-based, human; conditions: 5 μM peptide, 3 min at RT; HT29 high EGFR expression
How it was run: (§1)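 HT29 cells kept in McCoy's medium; SW480 and SW620 cells in DMEM. All with 10% FBS and 1% penicillin–streptomycin at 37 °C, 5% CO2. ~10^3 cells grown on coverslips to ~80% confluence, washed in PBS and incubated with 5 μM Cy5.5-labeled test or control peptide for 3 min at RT. Cells washed, fixed in 4% PFA for 5 min and mounted with DAPI; confocal imaging with 63× oil objective. Intensities quantified from five cells in two independent images.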

SW620 cells = assay: confocal fluorescence microscopy of peptide binding, SW620; type: cell-based, human; conditions: 5 μM peptide, 3 min at RT; SW620 low EGFR expression
How it was run: as §1

SW480 cells = assay: confocal fluorescence microscopy of peptide binding, SW480; type: cell-based, human; conditions: 5 μM peptide, 3 min at RT; SW480 medium EGFR expression
How it was run: as §1

[9] = target: Epidermal growth factor receptor (EGFR) (human (endogenous in HT29, SW480, SW620), UniProt P00533 25-1210); assay: immunostaining of cells or tissue
[10] = NIR endoscopy, topical 100 μM, 5 min
[11] = anti-log of difference in log-transformed data

| Molecule | EGFR phosphorylation / downstream signaling [1] | target-to-background ratio, flat lesions ([2]; topical 100 μM) | target-to-background ratio, polyps ([2]; topical 100 μM) | intensity siCL vs siEGFR (in words) [4] | binding/intensity in HT29 knockdown cells (siEGFR) [4] | binding to control HT29 cells (siCL) [4] | fluorescence signal from flat lesions [2, 10] | fluorescence signal from polyp [2, 10] | T/B ratio (log2), flat lesions ([2]; topical 100 μM) [log2] | T/B ratio (log2), polyps ([2]; topical 100 μM) [log2] | peak emission [7] [nm] | further results |
| --- | --- | --- | --- | --- | --- | --- | --- | --- | --- | --- | --- | --- |
| QRHKPRE | No downstream signaling was observed; also recorded: lack of cytoplasmic signaling | 2.7±0.7 | 4.0±1.7 |  |  |  |  |  |  |  |  | mean fluorescence intensity, dysplasia compared with normal (human colonic dysplasia; 5 μM, 10 min at RT, dysplasia n=29, normal n=15): 19.4 fold |
| VRPMPLQ |  |  |  |  |  |  |  |  |  |  |  | detection of dysplastic colorectal polyps [3]: used to detect human dysplastic colorectal polyps in vivo with confocal endomicroscopy |
| QRHKPRE [QRH*-Cy5.5] | no evidence of either EGFR phosphorylation or downstream phosphorylation of Akt and Erk1/2 | 2.7±0.7 | 4.0±1.7 | significantly higher intensities for siCL-transfected HT29 cells | Reduced fluorescence intensity | bind strongly to the surface; also recorded: strong binding | Several flat lesions are seen on fluorescence; also recorded: presence of flat lesions | increased intensity from the polyp in a heterogeneous pattern | 1.39±0.34 | 1.90±0.60 | 710 | signal from normal colonic mucosa [2, 10]: minimal background; mean fold difference of T/B ratio QRH*-Cy5.5 vs PEH*-Cy5.5, flat lesions [2, 11]: 2.05; mean fold difference of T/B ratio QRH*-Cy5.5 vs PEH*-Cy5.5, polyps [2, 11]: 2.43; difference in results between QRH*-Cy5.5 and PEH*-Cy5.5 (target-to-background) ([2]; topical 100 μM, 5 min): significant; time scale for binding (HT29 cells [5]): 2.46 min; binding to dysplastic crypts in polyps [6]: increased fluorescence intensity; area under ROC curve (AUC) (human colonic dysplasia; dysplasia vs normal, n=29 and 15): 0.94 |
| PEHKRRQ [PEH*-Cy5.5] |  |  |  | nonsignificant decrease | minimal binding | minimal binding | Minimal signal | Minimal signal | 0.36±0.47 | 0.62±0.77 | 710 | binding to cell surface (HT29) (HT29 cells [8]): Minimal binding; binding to cell surface (SW620) (SW620 cells): Minimal binding; binding to cell surface (SW480) (SW480 cells): Minimal binding |
| QRHKPREGGGSK(Cy5.5)-NH2 [QRH*-Cy5.5] |  |  |  |  |  |  |  |  |  |  |  | fold change of fluorescence intensity, siCL- vs. siEGFR-transfected cells [9]: 3.2 fold |

From publication PMC4816258 (Clinical and Translational Gastroenterology, 2015)
